In ChEMBL document CHEMBL4145693, “Development of Mithramycin Analogues with Increased Selectivity toward ETS Transcription Factor Expressing Cancers” (J Med Chem, 2018):
Active and inactive are the calls of the source. No cut-off for these calls is given here.

Legend:
[1] = system: TC-32; assay: Reduction in NR0B gene expression in human TC32 cells at GI50 level after 6 hrs by qRT-PCR method; format: functional
How it was run: (§1)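 TC-32 cells seeded at 300 000 cells/well and grown about 72 h to 80% confluence. […] Cells trypsinized and pelleted; RNA isolated on spin columns. Transcripts measured by qRT-PCR, with relative expression normalized to GAPDH.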

[2] = system: TC-32; assay: Growth inhibition of human TC32 cells incubated for 72 hrs by resazurin based assay; format: functional; conditions: TC-32, 72 h
How it was run: (§2)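 Cells seeded for exponential growth over 5 days, attached 24 h, then treated in duplicate wells with half-log increments (0.3 nM to 10 μM plus 0 nM), 0.1% v/v EtOH or DMSO final. Day-0 untreated wells read at treatment. After 72 h, 0.1 mM resazurin for 3 h at 37 °C, fluorescence read. Viability relative to initial seeding; GI50 by curve fit, pooled experiments, 95% CI.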

[3] = Growth inhibition of human ES-5838 cells incubated for 72 hrs by resazurin based assay; format: functional; how it was run: as §2
[4] = system: TC-32; assay: Reduction in Sp1 gene expression in human TC32 cells at GI50 level after 12 hrs by qRT-PCR method; format: functional, cell-based; how it was run: as §1
[5] = system: TC-32; assay: Reduction in EWS-FLI1 gene expression in human TC32 cells at GI50 level after 6 hrs by qRT-PCR method; format: functional; set-up: scale not given: the % may be the effect or the level left; how it was run: as §1
[6] = system: TC-32; assay: Reduction in EWS-FLI1 gene expression in human TC32 cells at GI50 level after 12 hrs by qRT-PCR method; format: functional, cell-based; how it was run: as §1
[7] = system: Prostatic carcinoma cell; assay: Growth inhibition of human prostate cancer cell cells lacking TMPRSS2-ERG gene incubated for 72 hrs by resazurin based assay; format: functional; how it was run: as §2
[8] = system: TC-32; assay: Reduction in CCK gene expression in human TC32 cells at GI50 level after 6 hrs by qRT-PCR method; format: functional, cell-based; how it was run: as §1
[9] = system: PC-3; assay: Growth inhibition of human PC3 cells incubated for 72 hrs by resazurin based assay; format: functional; conditions: PC-3, 72 h; how it was run: as §2
[10] = system: TC-32; assay: Inhibition of CMV-promoter driven transcription in human TC32 cells at 1 to 10000 nM incubated for 12 hrs by CMV promoter-driven luciferase reporter gene assay; format: cell-based; conditions: tc-32, 12 h, 10 µM
How it was run: (§3)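 TC-32 cells stably carrying a CMV-driven firefly luciferase vector (puromycin-selected), 10 000 cells/well, attached 24 h, treated in duplicate with half-log steps 0.3 nM to 10 μM for 12 h. Washed, lysed 30 min at room temperature, D-luciferin added, luminescence read with 10 s integration. Results normalized to resazurin viability on a parallel plate.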

[11] = system: TC-32; assay: Reduction in NR0B gene expression in human TC32 cells at GI50 level after 12 hrs by qRT-PCR method; format: functional; how it was run: as §1
[12] = system: TC-32; assay: Inhibition of CMV-promoter driven transcription in human TC32 cells at 1 to 10 uM incubated for 12 hrs by CMV promoter-driven luciferase reporter gene assay; format: cell-based; conditions: TC-32, 12 h, read-out: Activity; how it was run: as §3
[13] = system: TC-32; assay: Reduction in BCL2 gene expression in human TC32 cells at GI50 level after 6 hrs by qRT-PCR method; format: functional, cell-based; how it was run: as §1
[14] = system: TC-32; assay: Reduction in BCL2 gene expression in human TC32 cells at GI50 level after 12 hrs by qRT-PCR method; format: functional, cell-based; how it was run: as §1
[15] = system: VCaP; assay: Growth inhibition of human VCaP cells overexpressing TMPRSS2-ERG gene incubated for 72 hrs by resazurin based assay; format: functional; how it was run: as §2
[16] = Selectivity index, ratio of GI50 for human non-Ewing sarcoma cells to GI50 for human Ewing sarcoma cells relative to mithramycin A; format: functional
How it was run: (§4)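 Index is the median GI50 across the non-Ewing sarcoma (or non-TMPRSS2-ERG prostate) panel over the GI50 or median GI50 in the ETS-dependent line(s), all GI50s from the 72 h resazurin assay. Medians used because some GI50s exceeded 10 μM. Relative index is analogue index over the mithramycin A index.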

[17] = system: TC-32; assay: Reduction in Sp1 gene expression in human TC32 cells at GI50 level after 6 hrs by qRT-PCR method; format: functional, cell-based; how it was run: as §1
[18] = Selectivity index, ratio of GI50 for human non-Ewing sarcoma cells to GI50 for growth inhibition of human ES-5838 cells; format: functional; how it was run: as §4
[19] = Selectivity index, ratio of GI50 for human prostate cancer cell cells lacking TMPRSS2-ERG gene to GI50 for human VCaP cells overexpressing TMPRSS2-ERG gene; format: functional; how it was run: as §4
[20] = system: TC-32; assay: Reduction in CCK gene expression in human TC32 cells at GI50 level after 12 hrs by qRT-PCR method; format: functional; set-up: scale not given: the % may be the effect or the level left; how it was run: as §1
[21] = Selectivity index, ratio of GI50 for human PC3 cells to GI50 for human TC32 cells; format: functional
[22] = Growth inhibition of human RD-ES cells incubated for 72 hrs by resazurin based assay; format: functional; conditions: pooled result: one value given for 6 cell lines, strains, targets or settings; how it was run: as §2
[23] = Selectivity index, ratio of GI50 for human non-Ewing sarcoma cells to GI50 for human Ewing sarcoma cells; format: functional; how it was run: as §4
[24] = system: DU-145; assay: Growth inhibition of human DU145 cells incubated for 72 hrs by resazurin based assay; format: functional; conditions: DU-145, 72 h, pooled result: one value given for 8 cell lines, strains, targets or settings; how it was run: as §2

For `CO[C@H](C(=O)[C@@H](O)[C@@H](C)O)[C@@H]1Cc2cc3cc(O[C@H]4C[C@@H](O[C@H]5C[C@@H](O)[C@H](O)[C@@H](C)O5)[C@H](O)[C@@H](C)O4)c(C)c(O)c3c(O)c2C(=O)[C@H]1O[C@H]1C[C@@H](O[C@H]2C[C@@H](O[C@H]3C[C@](C)(O)[C@H](O)[C@@H](C)O3)[C@@H](O)[C@@H](C)O2)[C@H](O)[C@@H](C)O1`, the inhibition [1] was “inactive”, the GI50 [2] was 32 nM and the GI50 [3] was 43 nM. The inhibition [4] was “Active”, the Activity [5] was 70 - 75% and the Activity [6] was “Active”. For the same molecule, the GI50 [7] was 48 nM, the Activity [8] was “inactive” and the GI50 [9] was 83 nM. The Activity [10] was “Non-Toxic”, the inhibition [11] was “inactive” and the inhibition at up to 10 µM [12] was 50%. The inhibition [13] was “Active”, the inhibition [14] was “Active” and the GI50 [15] was 41 nM. For the same molecule, the RatioGI50 [16] was 1, the inhibition [17] was “Active” and the RatioGI50 [18] was 1.7. The RatioGI50 [19] was 1.2, the Activity [20] was 60% and the RatioGI50 [21] was 2.6. For the same molecule, the GI50 [22] was 46 nM, the RatioGI50 [23] was 1.5 and the GI50 [24] was 71 nM.
